Experiment [1] relates to CCRF-CEM. Nature of the experiment: Cytotoxicity against human daunorubicin-resistant CEM cells after 72 hrs by MTT assay. It is filed as cell-based. The procedure, abridged:
(§1)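 Cells seeded at 2500–30,000 cells/well and left 24 h at 37 °C, 5% CO₂, then fourfold dilution series in duplicate for 72 h. MTT for 4 h, formazan dissolved in 10% SDS (pH 5.5), OD read at 540 nm against controls. Mean of three independent experiments.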
A general note: Tetrazolium dyes change colour on reduction, which living cells bring about.

The next experiment deals with A549. Description: Cytotoxicity against human A549 cells after 72 hrs by MTT assay. Particulars: A549, 72 h. It is filed as functional, cell-based.
For experiment [2], the system named is CCRF-CEM. Nature of the experiment: Cytotoxicity against human CEM cells after 72 hrs by MTT assay. It is filed as cell-based.
In experiment [3] the test system is K562. Description: Cytotoxicity against human paclitaxel-resistant K562 cells after 72 hrs by MTT assay. It is filed as functional, cell-based. Particulars: K562, 72 h. The procedure, abridged:
as §1

The subject of experiment [4] is K562. Nature of the experiment: Cytotoxicity against human K562 cells after 72 hrs by MTT assay. It is filed as functional, cell-based. Particulars: K562, 72 h.

As usually defined, the IC50 is the concentration needed to halve the response being measured. A lower IC50 goes with greater potency in that assay.

On to `COc1cc(-c2nn(-c3ccccc3)c3nnc(-c4ccc(Cl)cc4)nc23)cc(OC)c1OC`, for which the IC50 with CCRF-CEM [1] came out at 113 µM; in the experiment with A549, 130 µM; in the experiment with CCRF-CEM [2], 11.6 µM; in the experiment with K562 [3], 225 µM; with K562 [4] it was 220 µM.
The corresponding values for `COc1cccc(-n2nc(-c3cc(OC)c(OC)c(OC)c3)c3nc(-c4ccc(Cl)cc4)nnc32)c1` are 108 µM, 2.86 µM, 54.7 µM, 219 µM and 192 µM.
The corresponding values for `COc1cc(-c2nn(-c3ccc(Cl)cc3)c3nnc(-c4ccc(Cl)cc4)nc23)cc(OC)c1OC` are 126 µM, 155 µM, 68.9 µM, 222 µM and 190 µM.
For `COc1cc(-c2nnc3c(n2)c(-c2cc(OC)c(OC)c(OC)c2)nn3-c2cc(OC)c(OC)c(OC)c2)cc(OC)c1OC`, in that order: 201 µM, 194 µM, 246 µM, 250 µM and 241 µM.
Consider `COc1ccc(-n2nc(-c3cc(OC)c(OC)c(OC)c3)c3nc(-c4ccc(Cl)cc4)nnc32)cc1`, for which the IC50 in the experiment with CCRF-CEM [1] came to 139 µM; with A549 it was 113 µM; in the experiment with CCRF-CEM [2] it was 226 µM; in the experiment with K562 [3] it was 250 µM; in the experiment on K562 [4] it was 248 µM.
